In data set [1] the target is T1, Neutrophil elastase (Homo sapiens, UniProt P08246).
T1 sequence (P08246 whole entry): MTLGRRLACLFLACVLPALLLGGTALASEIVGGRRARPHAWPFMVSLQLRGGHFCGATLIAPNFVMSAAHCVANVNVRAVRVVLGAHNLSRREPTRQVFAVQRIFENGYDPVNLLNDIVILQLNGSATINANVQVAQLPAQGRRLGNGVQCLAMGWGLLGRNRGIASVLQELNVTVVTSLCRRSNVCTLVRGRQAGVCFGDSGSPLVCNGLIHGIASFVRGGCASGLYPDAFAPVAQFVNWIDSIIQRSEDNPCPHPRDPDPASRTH
Nature of the data set: Inhibition constant of compound measured toward human leukocyte elastase (HLE) at pH 8 and 25 degree C. A digest of the protocol:
(§1)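 Chromogenic p-nitroanilide substrates, with MeO-Suc-Ala-Ala-Pro-Val-pNA for HLE. Enzymes were HLE 20 nM or PPE 22 nM, with inhibitors at 25–300 µM. Assays ran in 0.05 M Hepes pH 8.0 with 10% v/v DMSO at 25 °C, monitoring p-nitroaniline release continuously at 405 nm. Initial rates were fit to competitive inhibition. Ki came from a linear plot of Km(app)/Vm vs [I]; reversibility was checked by buffer exchange.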

Data set [2] deals with Pancreatic elastase (Sus scrofa, UniProt P08419+P00772). Kind of data set: Inhibition constant of compound measured toward porcine Pancreatic elastase at pH 8 and 25 degree C. Type of data set: protein assay. A digest of the protocol:
as §1

The target of data set [3] is T2, Neutrophil elastase (Homo sapiens) (UniProt P08246).
T2 sequence (whole entry): T1 sequence (P08246 whole entry)
Nature of the data set: (§2) Kinetic parameter was calculated by Michaelis equation catalyzed by Leukocyte elastase at 25 degree C and pH 8. A digest of the protocol: (§3)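 HLE at 200 nM, in 0.05 M Hepes pH 8.0 with 10% v/v DMSO and no NaCl, at 25 °C. Hydrolysis was read either by absorbance at 250 nm (substrate 5–50 µM) or by C8 reverse-phase HPLC (substrate 5–20 µM). For HPLC, products at 2–5 min were quantified against a Z-Ala-Ala-Pro-Val calibration. kcat and Km came from least-squares Michaelis fits. For HPLC, kcat/Km came from the linearized rate below Km.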

A short description of data set [4]: The catalytic efficiency is the ratio of kcat to that of Km. A digest of the protocol:
as §3

Substrate in data set [5]: CC(C)NC(=O)[C@H](C)NC(=O)[C@H](C)NC(=O)[C@@H](NC(=O)[C@H]1CCCN1C(=O)[C@H](C)NC(=O)[C@H](C)NC(=O)OCc1ccccc1)C(C)C
The data set is described as §2. Put shortly: as §3

Substrate in data set [6]: CC(C)NC(=O)[C@H](C)NC(=O)[C@H](C)NNC(=O)[C@@H](NC(=O)[C@H]1CCCN1C(=O)[C@H](C)NC(=O)[C@H](C)NC(=O)OCc1ccccc1)C(C)C
Described as §2. A digest of the protocol:
as §3

Numbered stars: 1 amine (or outer) side, 2 acyl side, 3 side chain; on linkers, the order of the positions; unused ones are H or OH. Square brackets hold non-standard residues; d marks the D form. Peptide text beside a SMILES is read from it. * marks the point of attachment. X1 = O=C([C@H]1CCCN1N[*:1])[*:2]; Cbz = O=C(OCc1ccccc1)*; NHiPr = CC(C)N*

The source of these data is ChEMBL document CHEMBL1131196, “Design and synthesis of hydrazinopeptides and their evaluation as human leukocyte elastase inhibitors” (J Med Chem, 1998).

A word on the Ki: it is a dissociation constant, usually derived from enzyme kinetics or from competition with a known ligand. Higher therefore signals weaker binding. With `CC(C)NC(=O)[C@H](C)NC(=O)[C@H](C)NC(=O)[C@@H](NNC(=O)[C@H]1CCCN1C(=O)[C@H](C)NC(=O)[C@H](C)NC(=O)OCc1ccccc1)C(C)C`, the values for the Ki in data set [1] and in data set [2] were 595 µM and 397 µM, respectively.
As to `CC(C)NC(=O)[C@H](C)NC(=O)[C@H](C)NC(=O)[C@@H](NC(=O)[C@H]1CCCN1C(=O)[C@H](C)NC(=O)[C@H](C)NC(=O)OCc1ccccc1)C(C)C`, the k cat in data set [3] is 0.88 s⁻¹. Further, the k cat/Km in data set [4] is 6780 M⁻¹ s⁻¹.
For `CC(C)NC(=O)[C@H](C)NC(=O)[C@H](C)NC(=O)[C@@H](NC(=O)[C@H]1CCCN1NC(=O)[C@H](C)NC(=O)[C@H](C)NC(=O)OCc1ccccc1)C(C)C` (Cbz-AA[X1]VAA-NHiPr), the Ki came out at 65 µM in data set [1] and 146 µM in data set [2].
Take `CC(C)NC(=O)[C@H](C)NC(=O)[C@H](C)NNC(=O)[C@@H](NC(=O)[C@H]1CCCN1C(=O)[C@H](C)NC(=O)[C@H](C)NC(=O)OCc1ccccc1)C(C)C`: in data set [3], the k cat was 2.24 s⁻¹. For the same molecule, the k cat/Km in data set [4] is 3150 M⁻¹ s⁻¹.

B1: Neutrophil elastase (Homo sapiens), P08246 (protein)
chain: T1 sequence (P08246 whole entry)
Usually Km stands for the concentration of substrate that gives half-maximal velocity. Turning to B1, the Km in data set [5] was 131 µM; in data set [6], 712 µM.
